“Also recorded” adds a separate entry of the source. Read-outs that look alike come from different tables or passages of the source.
Legend:
[1] = molecular target: T1, P450 1A1 (Homo sapiens, UniProt P04798); test: P450 1A1-dependent deethylation of resorufin ethyl ether; type: biochemical
T1 sequence (P04798 1-512): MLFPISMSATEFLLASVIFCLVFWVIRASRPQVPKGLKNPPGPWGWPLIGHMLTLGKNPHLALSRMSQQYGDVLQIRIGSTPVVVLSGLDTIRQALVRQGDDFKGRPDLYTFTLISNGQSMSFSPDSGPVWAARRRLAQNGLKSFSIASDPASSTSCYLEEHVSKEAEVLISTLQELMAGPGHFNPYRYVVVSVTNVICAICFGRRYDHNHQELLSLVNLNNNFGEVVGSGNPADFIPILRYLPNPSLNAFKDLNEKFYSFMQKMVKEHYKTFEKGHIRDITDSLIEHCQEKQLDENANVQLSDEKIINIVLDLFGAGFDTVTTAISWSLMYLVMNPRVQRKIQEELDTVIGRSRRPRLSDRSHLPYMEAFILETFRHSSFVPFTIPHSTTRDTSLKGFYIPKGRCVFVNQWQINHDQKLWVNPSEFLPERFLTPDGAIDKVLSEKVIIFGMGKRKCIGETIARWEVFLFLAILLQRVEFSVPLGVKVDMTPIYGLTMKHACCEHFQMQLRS

[2] = molecular target: T2, P450 1A2 (Homo sapiens, UniProt P05177); test: P450 1A2-dependent demethylation of resorufin methyl ether; type: biochemical
T2 sequence (P05177 1-516): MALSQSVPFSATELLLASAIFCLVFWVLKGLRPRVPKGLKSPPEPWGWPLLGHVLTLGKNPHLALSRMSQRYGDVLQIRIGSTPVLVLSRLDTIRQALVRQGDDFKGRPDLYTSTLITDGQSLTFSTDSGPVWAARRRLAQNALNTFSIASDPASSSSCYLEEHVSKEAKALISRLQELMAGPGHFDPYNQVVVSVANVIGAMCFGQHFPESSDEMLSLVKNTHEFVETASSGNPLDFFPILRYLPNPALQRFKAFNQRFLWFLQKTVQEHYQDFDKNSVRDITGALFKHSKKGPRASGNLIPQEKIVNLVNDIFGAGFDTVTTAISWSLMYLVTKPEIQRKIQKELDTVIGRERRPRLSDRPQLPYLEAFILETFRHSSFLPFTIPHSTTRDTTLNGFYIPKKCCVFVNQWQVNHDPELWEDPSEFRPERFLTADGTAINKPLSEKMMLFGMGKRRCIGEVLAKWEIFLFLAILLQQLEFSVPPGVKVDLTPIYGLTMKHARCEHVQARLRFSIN

[3] = molecular target: T1, P450 1A1; test: NADPH-dependency assay; type: biochemical; conditions: for NADPH-dependency of the inhibition of P450 1A1: 5 min preincubation with vs without NADPH
Procedure, shortened: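 Human P450 1A1 microsomes (1.6 nM final) were used in 0.1 M potassium phosphate pH 7.6 with MgCl2, with inhibitor in DMSO at 0.00625 or 0.1 μM. Preincubation was 5 min at 37 °C either with an NADPH-regenerating system, then started with 5 μM resorufin ethyl ether, or without NADPH, then started with regenerating system plus substrate. Resorufin time-course was read at ex 535/em 585 nm, 37 °C.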

[4] = molecular target: T3, P450 1A1 over P450 1A2 (Homo sapiens, UniProt P04798); test: P450 1A1-dependent deethylation of resorufin ethyl ether; type: biochemical; conditions: human, recombinant human CYP1A1 and CYP1A2 supersomes, pH 7.6
T3 sequence (P04798 1-512): T1 sequence (P04798 1-512)

[5] = molecular target: T1, P450 1A1; test: Time-dependent inhibition kinetics of P450 1A1; type: biochemical; conditions: for kinact: read-out: limiting kinact; for time-dependent inhibition of P450 1A1 (type of inhibition): time-course curves
Procedure, shortened: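 Human P450 1A1 microsomes (1.6 nM) were used with 5 μM resorufin ethyl ether in pH 7.6 phosphate buffer, with the NADPH-regenerating system added to start the reaction at 37 °C. Product was monitored continuously for 6 min at several inhibitor concentrations. Progress curves were fitted to second-order polynomials, and their derivatives gave activity over time. Semilog plots gave t1/2 (0.693/kinact), and KI and limiting kinact came from Kitz–Wilson plots (1/kinact vs 1/[I]).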

[6] = molecular target: T1, P450 1A1; conditions: read-out: Ki of well-known P450 1A1 inhibitors; cited from earlier work
[7] = molecular target: T4, P450 2B1 (Rattus norvegicus, UniProt P00176); test: P450 2B1-dependent depentylation of resorufin pentyl ether; type: biochemical
T4 sequence (P00176 1-491): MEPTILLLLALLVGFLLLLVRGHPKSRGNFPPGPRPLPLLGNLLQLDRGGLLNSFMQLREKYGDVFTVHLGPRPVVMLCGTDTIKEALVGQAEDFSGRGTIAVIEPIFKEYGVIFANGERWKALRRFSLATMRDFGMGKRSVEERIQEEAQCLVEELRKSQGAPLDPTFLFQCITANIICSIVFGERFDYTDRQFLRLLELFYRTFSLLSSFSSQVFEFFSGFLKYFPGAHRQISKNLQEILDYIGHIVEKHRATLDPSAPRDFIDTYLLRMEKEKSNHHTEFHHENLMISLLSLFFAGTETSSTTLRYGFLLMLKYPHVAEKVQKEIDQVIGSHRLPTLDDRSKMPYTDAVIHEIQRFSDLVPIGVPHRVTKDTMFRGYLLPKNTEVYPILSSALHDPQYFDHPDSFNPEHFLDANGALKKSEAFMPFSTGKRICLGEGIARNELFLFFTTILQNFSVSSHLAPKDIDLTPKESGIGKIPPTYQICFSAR
Procedure, shortened: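 Rat P450 2B1 microsomes (5 nM final) were used in 0.1 M potassium phosphate pH 7.6 with MgCl2, with 5 μM resorufin pentyl ether in DMSO. Reactions were started with an NADPH-regenerating system (NADP+, glucose 6-phosphate, G6PDH) and run at 37 °C. Resorufin formation was followed continuously at ex 535/em 585 nm.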

[8] = molecular target: T5, P450 1A2 over P450 1A1 (Homo sapiens, UniProt P05177); test: P450 1A2-dependent demethylation of resorufin methyl ether; type: biochemical; conditions: human, recombinant human CYP1A1 and CYP1A2 supersomes, pH 7.6
T5 sequence (P05177 1-516): T2 sequence (P05177 1-516)

SMILES	Ki [1] [nM]	Ki [2] [nM]	NADPH-dependency of the inhibition of P450 1A1 [3]	effect of 5 min preincubation with NADPH on P450 1A1 activity ([3]; inhibitor 0.00625 μM)	selectivity ratio at 6 min [4]	Ki [5] [nM]	kinact [5] [s⁻¹]	time-dependent inhibition of P450 1A1 (type of inhibition) [5]	Ki [6] [nM]	effect of 5 min preincubation with NADPH on P450 1A1 activity ([3]; inhibitor 0.1 μM)	Ki [7] [nM]	selectivity ratio at 6 min [8]
C#Cc1ccc2cc(-c3ccccc3)c(=O)oc2c1 [7E3PC, 7-ethynyl-3-phenylcoumarin, reference compound]	740											
C#Cc1ccc(-c2cc(=O)c3ccccc3o2)cc1 [4′EF, 4′-Ethynylflavone]		3260	exhibit NADPH-dependency	complete inhibition	85	56 ± 14	0.0055	time- and concentration-dependently inhibit P450 1A1				
C#Cc1ccc2c(=O)cc(-c3ccccc3)oc2c1 [7EF, 7-Ethynylflavone]			exhibit NADPH-dependency	complete inhibition; also recorded: completely subvert the enzymatic activity		35 ± 12	0.007	time- and concentration-dependently inhibit P450 1A1				
c1cc2ccc3cccc4ccc(c1)c2c34 [pyrene]									~40			
C#Cc1cccc(-c2cc(=O)c3ccccc3o2)c1 [3′EF, 3′-Ethynylflavone]			exhibit NADPH-dependency	complete inhibition; also recorded: completely subvert the enzymatic activity		53 ± 7	0.00767	time- and concentration-dependently inhibit P450 1A1				
C#Cc1cccc2oc(-c3ccccc3)cc(=O)c12 [5EF, 5-Ethynylflavone]	1230		exhibit NADPH-dependency			510 ± 90	0.0011	time- and concentration-dependently inhibit P450 1A1		considerable inhibition		
O=c1cc(-c2ccccc2)oc2c1ccc1ccccc12 [αNF, α-naphthoflavone]									~40			
C#Cc1ccc2oc(-c3ccccc3)cc(=O)c2c1 [6EF, 6-Ethynylflavone]	35	6200	exhibit NADPH-dependency	complete inhibition	177	43 ± 8	0.0055	time- and concentration-dependently inhibit P450 1A1				
C#Cc1ccccc1-c1cc(=O)c2ccccc2o1 [2′EF, 2′-Ethynylflavone]	1640	230	does not NADPH-dependently inhibit P450 1A1					only a competitive inhibitor		slight influence on enzymatic activity	15700	7.2
